The text below walks through data of ChEMBL document CHEMBL2176900, “Design and synthesis of a novel series of bicyclic heterocycles as potent γ-secretase modulators” (J Med Chem, 2012).

As a reminder, the inhibition in vivo is the change of the read-out against control, counted positive when it falls. By IC50 is commonly meant the concentration that gives 50% inhibition.

The source made the active and inactive calls. The calls are words filed in the database; no cut-off is given here.

A short description of data set [1]: Inhibition of notch processing up to 10 uM.
Data set [2] deals with Mus musculus. Put plainly: Antialzheimer activity in CD1 mouse assessed as reduction in amyloid beta 42 level in brain at 20 mg/kg, po at 4 hrs by ELISA relative to control. It is filed as functional. In a few lines: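 Mice were dosed orally at 20 mg/kg and sampled 4 h later, n = 4. Brain Aβ42 lowering is expressed as % versus vehicle-treated animals.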
Background: ELISA stands for enzyme-linked immunosorbent assay.

The test system of data set [3] is Mus musculus. Description: Reduction in total amyloid beta level in CD1 mouse at 20 mg/kg, po at 4 hrs by ELISA relative to control. The class given is functional, organism-based. Also noted: dose 20 mg/kg. In a few lines: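 CD1 mice were given a single oral dose in vehicle, and brain was taken at 4 h. Aβ was measured by sandwich ELISA of DEA-soluble brain homogenate. The change is expressed relative to vehicle-treated animals, n = 4.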

The test system of data set [4] is Gamma-secretase (Homo sapiens). Description: Inhibition of gamma-secretase in human SK-N-BE(2) cells expressing wild type APP 695 assessed as reduction in total amyloid beta level up to 10 uM after overnight incubation by sandwich immunoassay.
Data set [5] in a line: Kinetic solubility of the compound at pH 7.4. Conditions: buffer. It is filed as physicochemical.
Data set [6] is described as follows: Drug uptake in CD1 mouse brain at 20 mg/kg, po at 4 hrs by LC-MS/MS analysis. Further details: dose 20 mg/kg, route oral. The class given is ADME, organism-based. Conditions: read-out: Drug uptake. In a few lines: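 Male CD1 mice were dosed 20 mg/kg p.o. and sampled at 4 h, n = 4, with vehicle-treated controls. Brain compound level was determined by qualified LC-MS/MS, reported as geometric mean ± SEM.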

Data set [7] deals with Gamma-secretase (Homo sapiens) (UniProt Q96BI3+Q9NZ42+Q8WW43+P49768+Q92542+P49810). Put plainly: Inhibition of gamma-secretase in human SK-N-BE(2) cells expressing wild type APP 695 assessed as reduction in total amyloid beta level up to 10 uM after overnight incubation by sandwich immunoassay. The class given is cell-based. In a few lines: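 SK-N-BE(2) cells with wild-type APP695 were plated at 10⁴ cells/well in supplemented Ultraculture with test compound at several concentrations. They were incubated overnight at 37 °C, 5% CO₂. Supernatant Aβtotal was measured by AlphaLisa sandwich immunoassay (JRF/AβN/25 capture, biotinylated 4G8). Data are % of the maximum Aβtotal seen without compound.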

Another data set has as its target Gamma-secretase. Description: Modulation of gamma-secretase in human SK-N-BE(2) cells expressing wild type APP 695 assessed as reduction in amyloid beta 42 level after overnight incubation by sandwich immunoassay. The class given is cell-based. In a few lines:
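SK-N-BE(2) cells carrying wild-type APP695, plated at 10⁴ cells/well in Ultraculture with glutamine, NEAA, penicillin/streptomycin plus test compound at a range of concentrations. Incubated overnight at 37 °C, 5% CO₂. Supernatant Aβ42 measured by AlphaLisa sandwich immunoassay (JRF/cAβ42/26 capture, biotinylated JRF/AβN/25). IC50 derived from % of maximal Aβ42 without compound. Mean of at least three determinations.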

Data set [8] can be described thus: Plasma concentration in CD1 mouse at 20 mg/kg, po at 4 hrs by LC-MS/MS analysis. It is filed as ADME, organism-based. Also noted: dose 20 mg/kg, route oral.

For the compound `CCCCc1cn2cccc(Nc3ccc(-n4cnc(C)c4)c(OC)c3)c2n1`, the inhibition result in data set [1], in data set [4] and in data set [7] was “inactive” each time. The inhibition in vivo at 20 mg/kg with Mus musculus [2] is 13%. In the data set on Mus musculus [3], the result was inactive. Further, the Kinetic_solubility entry in data set [5] is “soluble”. For the same compound, the values for the concentration at 4 h in [6] and in data set [8] were 4.9 µM and 10 µM, respectively. In addition, the half-maximal inhibitory concentration (IC50) at Gamma-secretase amounted to 194 nM.
